# Reference: ChEMBL document CHEMBL2375313, “Synthesis, in vitro antitumor evaluation and DNA-binding study of novel tetrahydroquinolines and some derived tricyclic and tetracyclic ring systems” (Eur J Med Chem, 2013)
# Tests used:
# Type in all cases: functional
# HOP-92 = experiment: Cytotoxicity against human HOP92 cells assessed as growth inhibition at 10 uM after 48 hrs by sulphorhodamine B assay; conditions: HOP-92, 48 h, read-out: GI
# In short: (§1)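 NCI-60 one-dose screen per the NCI Drug Evaluation Branch protocol. Cells given a single 10 µM concentration with 48 h continuous exposure. Growth estimated by sulphorhodamine B protein assay. Result expressed as percentage growth inhibition relative to untreated growth.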
# NCI-H23 = experiment: Cytotoxicity against human NCI-H23 cells assessed as growth inhibition at 10 uM after 48 hrs by sulphorhodamine B assay; conditions: NCI-H23, 48 h, read-out: GI; in short: as §1
# [1] = Cytotoxicity against human EKVX cells assessed as growth inhibition at 10 uM after 48 hrs by sulphorhodamine B assay; conditions: read-out: GI; in short: as §1
# A549 = experiment: Cytotoxicity against human A549 cells assessed as growth inhibition at 10 uM after 48 hrs by sulphorhodamine B assay; conditions: A549, 48 h, read-out: GI; in short: as §1
# NCI/ADR-RES = experiment: Cytotoxicity against human NCI/ADR-RES cells assessed as growth inhibition at 10 uM after 48 hrs by sulphorhodamine B assay; conditions: read-out: GI; in short: as §1
# SNB-75 = experiment: Cytotoxicity against human SNB75 cells assessed as growth inhibition at 10 uM after 48 hrs by sulphorhodamine B assay; conditions: SNB-75, 48 h, read-out: GI; in short: as §1
# U-251 = experiment: Cytotoxicity against human U251 cells assessed as growth inhibition at 10 uM after 48 hrs by sulphorhodamine B assay; conditions: U-251, 48 h, read-out: GI; in short: as §1
# SNB-19 = experiment: Cytotoxicity against human SNB19 cells assessed as growth inhibition at 10 uM after 48 hrs by sulphorhodamine B assay; conditions: SNB-19, 48 h, read-out: GI; in short: as §1
# SF-295 = experiment: Cytotoxicity against human SF295 cells assessed as growth inhibition at 10 uM after 48 hrs by sulphorhodamine B assay; conditions: SF-295, 48 h, read-out: GI; in short: as §1
# DU-145 = experiment: Cytotoxicity against human DU145 cells assessed as growth inhibition at 10 uM after 48 hrs by sulphorhodamine B assay; conditions: DU-145, 48 h, read-out: GI; in short: as §1
# SF-268 = experiment: Cytotoxicity against human SF268 cells assessed as growth inhibition at 10 uM after 48 hrs by sulphorhodamine B assay; conditions: SF-268, 48 h, read-out: GI; in short: as §1
# PC-3 = experiment: Cytotoxicity against human PC3 cells assessed as growth inhibition at 10 uM after 48 hrs by sulphorhodamine B assay; conditions: PC-3, 48 h, read-out: GI; in short: as §1
# UACC-62 = experiment: Cytotoxicity against human UACC62 cells assessed as growth inhibition at 10 uM after 48 hrs by sulphorhodamine B assay; conditions: UACC-62, 48 h, read-out: GI; in short: as §1
# SK-MEL-2 = experiment: Cytotoxicity against human SK-MEL-2 cells assessed as growth inhibition at 10 uM after 48 hrs by sulphorhodamine B assay; conditions: SK-MEL-2, 48 h, read-out: GI; in short: as §1
# SK-MEL-5 = experiment: Cytotoxicity against human SK-MEL-5 cells assessed as growth inhibition at 10 uM after 48 hrs by sulphorhodamine B assay; conditions: SK-MEL-5, 48 h, read-out: GI; in short: as §1
# M14 = experiment: Cytotoxicity against human M14 cells assessed as growth inhibition at 10 uM after 48 hrs by sulphorhodamine B assay; conditions: M14, 48 h, read-out: GI; in short: as §1
# LOX IMVI = experiment: Cytotoxicity against human LOXIMVI cells assessed as growth inhibition at 10 uM after 48 hrs by sulphorhodamine B assay; conditions: read-out: GI; in short: as §1
# UO-31 = experiment: Cytotoxicity against human UO31 cells assessed as growth inhibition at 10 uM after 48 hrs by sulphorhodamine B assay; conditions: UO-31, 48 h, read-out: GI; in short: as §1
# CAKI-1 = experiment: Cytotoxicity against human Caki1 cells assessed as growth inhibition at 10 uM after 48 hrs by sulphorhodamine B assay; conditions: CAKI-1, 48 h, read-out: GI; in short: as §1
# RXF 393 = experiment: Cytotoxicity against human RXF393 cells assessed as growth inhibition at 10 uM after 48 hrs by sulphorhodamine B assay; conditions: RXF 393, 48 h, read-out: GI; in short: as §1
# ACHN = experiment: Cytotoxicity against human ACHN cells assessed as growth inhibition at 10 uM after 48 hrs by sulphorhodamine B assay; conditions: read-out: GI; in short: as §1
# SR = experiment: Cytotoxicity against human SR cells assessed as growth inhibition at 10 uM after 48 hrs by sulphorhodamine B assay; conditions: read-out: GI; in short: as §1
# A498 = experiment: Cytotoxicity against human A498 cells assessed as growth inhibition at 10 uM after 48 hrs by sulphorhodamine B assay; conditions: A498, 48 h, read-out: GI; in short: as §1
# RPMI-8226 = experiment: Cytotoxicity against human RPMI8226 cells assessed as growth inhibition at 10 uM after 48 hrs by sulphorhodamine B assay; conditions: RPMI-8226, 48 h, read-out: GI; in short: as §1
# MOLT-4 = experiment: Cytotoxicity against human MOLT4 cells assessed as growth inhibition at 10 uM after 48 hrs by sulphorhodamine B assay; conditions: MOLT-4, 48 h, read-out: GI; in short: as §1
# K562 = experiment: Cytotoxicity against human K562 cells assessed as growth inhibition at 10 uM after 48 hrs by sulphorhodamine B assay; conditions: K562, 48 h, read-out: GI; in short: as §1
# HL-60(TB) = experiment: Cytotoxicity against human HL-60(TB) cells assessed as growth inhibition at 10 uM after 48 hrs by sulphorhodamine B assay; conditions: HL-60, 48 h, read-out: GI
# In short: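 NCI-60 one-dose primary screen run to the Drug Evaluation Branch protocol. Cells are exposed to a single 10 µM concentration for 48 h continuously, and growth is read by SRB protein assay. Data are reported as percent growth of treated cells, expressed as % growth inhibition.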
# SK-OV-3 = experiment: Cytotoxicity against human SKOV3 cells assessed as growth inhibition at 10 uM after 48 hrs by sulphorhodamine B assay; conditions: SK-OV-3, 48 h, read-out: GI; in short: as §1
# CCRF-CEM = experiment: Cytotoxicity against human CCRF-CEM cells assessed as growth inhibition at 10 uM after 48 hrs by sulphorhodamine B assay; conditions: read-out: GI; in short: as §1
# OVCAR-5 = experiment: Cytotoxicity against human OVCAR5 cells assessed as growth inhibition at 10 uM after 48 hrs by sulphorhodamine B assay; conditions: OVCAR-5, 48 h, read-out: GI; in short: as §1
# OVCAR-4 = experiment: Cytotoxicity against human OVCAR4 cells assessed as growth inhibition at 10 uM after 48 hrs by sulphorhodamine B assay; conditions: OVCAR-4, 48 h, read-out: GI; in short: as §1
# IGROV-1 = experiment: Cytotoxicity against human IGROV1 cells assessed as growth inhibition at 10 uM after 48 hrs by sulphorhodamine B assay; conditions: IGROV-1, 48 h, read-out: GI; in short: as §1
# T47D = experiment: Cytotoxicity against human T47D cells assessed as growth inhibition at 10 uM after 48 hrs by sulphorhodamine B assay; conditions: read-out: GI; in short: as §1
# Hs-578T = experiment: Cytotoxicity against human Hs578T cells assessed as growth inhibition at 10 uM after 48 hrs by sulphorhodamine B assay; conditions: read-out: GI; in short: as §1
# NCI-H522 = experiment: Cytotoxicity against human NCI-H522 cells assessed as growth inhibition at 10 uM after 48 hrs by sulphorhodamine B assay; conditions: NCI-H522, 48 h, read-out: GI; in short: as §1
# HT-29 = experiment: Cytotoxicity against human HT-29 cells assessed as growth inhibition at 10 uM after 48 hrs by sulphorhodamine B assay; conditions: HT-29, 48 h, read-out: GI; in short: as §1
# MCF7 = experiment: Cytotoxicity against human MCF7 cells assessed as growth inhibition at 10 uM after 48 hrs by sulphorhodamine B assay; conditions: MCF7, 48 h, read-out: GI; in short: as §1
# MDA-MB-435 = experiment: Cytotoxicity against human MDA-MB-435 cells assessed as growth inhibition at 10 uM after 48 hrs by sulphorhodamine B assay; conditions: MDA-MB-435, 48 h, read-out: GI; in short: as §1
# HCT-15 = experiment: Cytotoxicity against human HCT15 cells assessed as growth inhibition at 10 uM after 48 hrs by sulphorhodamine B assay; conditions: HCT-15, 48 h, read-out: GI; in short: as §1
# MDA-MB-468 = experiment: Cytotoxicity against human MDA-MB-468 cells assessed as growth inhibition at 10 uM after 48 hrs by sulphorhodamine B assay; conditions: MDA-MB-468, 48 h, read-out: GI; in short: as §1
# HCT-116 = experiment: Cytotoxicity against human HCT116 cells assessed as growth inhibition at 10 uM after 48 hrs by sulphorhodamine B assay; conditions: HCT-116, 48 h, read-out: GI; in short: as §1
smiles,measurement,setting,value
COc1ccc(-c2c3c(nc4nc(C)[nH]c(=O)c24)C(C)CCC3)cc1 (configuration not stated),inhibition of growth at 10 µM,HOP-92,21.3%
same,inhibition of growth at 10 µM,NCI-H23,< 10%
same,inhibition of growth at 10 µM,[1],< 10%
same,inhibition of growth at 10 µM,A549,10%
same,inhibition of growth at 10 µM,NCI/ADR-RES,< 10%
same,inhibition of growth at 10 µM,SNB-75,< 10%
same,inhibition of growth at 10 µM,U-251,< 10%
same,inhibition of growth at 10 µM,SNB-19,< 10%
same,inhibition of growth at 10 µM,SF-295,< 10%
same,inhibition of growth at 10 µM,DU-145,< 10%
same,inhibition of growth at 10 µM,SF-268,< 10%
same,inhibition of growth at 10 µM,PC-3,14.2%
same,inhibition of growth at 10 µM,UACC-62,14.8%
same,inhibition of growth at 10 µM,SK-MEL-2,< 10%
same,inhibition of growth at 10 µM,SK-MEL-5,13.6%
same,inhibition of growth at 10 µM,M14,< 10%
same,inhibition of growth at 10 µM,LOX IMVI,17.3%
same,inhibition of growth at 10 µM,UO-31,< 10%
same,inhibition of growth at 10 µM,CAKI-1,< 10%
same,inhibition of growth at 10 µM,RXF 393,12.5%
same,inhibition of growth at 10 µM,ACHN,11.3%
same,inhibition of growth at 10 µM,SR,46.8%
same,inhibition of growth at 10 µM,A498,< 10%
same,inhibition of growth at 10 µM,RPMI-8226,21.8%
same,inhibition of growth at 10 µM,MOLT-4,23.3%
same,inhibition of growth at 10 µM,K562,11.2%
same,inhibition of growth at 10 µM,HL-60(TB),< 10%
same,inhibition of growth at 10 µM,SK-OV-3,< 10%
same,inhibition of growth at 10 µM,CCRF-CEM,16.5%
same,inhibition of growth at 10 µM,OVCAR-5,11.4%
same,inhibition of growth at 10 µM,OVCAR-4,< 10%
same,inhibition of growth at 10 µM,IGROV-1,< 10%
same,inhibition of growth at 10 µM,T47D,18.2%
same,inhibition of growth at 10 µM,Hs-578T,< 10%
same,inhibition of growth at 10 µM,NCI-H522,22%
same,inhibition of growth at 10 µM,HT-29,< 10%
same,inhibition of growth at 10 µM,MCF7,< 10%
same,inhibition of growth at 10 µM,MDA-MB-435,19%
same,inhibition of growth at 10 µM,HCT-15,11%
same,inhibition of growth at 10 µM,MDA-MB-468,< 10%
same,inhibition of growth at 10 µM,HCT-116,< 10%
CCSc1nc(N)c2c(-c3ccc(OC)cc3)c3c(nc2n1)C(C)CCC3 (configuration not stated),inhibition of growth at 10 µM,HOP-92,26.8%
same,inhibition of growth at 10 µM,NCI-H23,< 10%
same,inhibition of growth at 10 µM,[1],< 10%
same,inhibition of growth at 10 µM,A549,16%
same,inhibition of growth at 10 µM,NCI/ADR-RES,< 10%
same,inhibition of growth at 10 µM,SNB-75,< 10%
same,inhibition of growth at 10 µM,U-251,16%
same,inhibition of growth at 10 µM,SNB-19,12.5%
same,inhibition of growth at 10 µM,SF-295,< 10%
same,inhibition of growth at 10 µM,DU-145,24.5%
same,inhibition of growth at 10 µM,SF-268,< 10%
same,inhibition of growth at 10 µM,PC-3,31.4%
same,inhibition of growth at 10 µM,UACC-62,25%
same,inhibition of growth at 10 µM,SK-MEL-2,< 10%
same,inhibition of growth at 10 µM,SK-MEL-5,11.4%
same,inhibition of growth at 10 µM,M14,< 10%
same,inhibition of growth at 10 µM,LOX IMVI,10.6%
same,inhibition of growth at 10 µM,UO-31,10.5%
same,inhibition of growth at 10 µM,CAKI-1,< 10%
same,inhibition of growth at 10 µM,RXF 393,25.9%
same,inhibition of growth at 10 µM,ACHN,30.8%
same,inhibition of growth at 10 µM,SR,< 10%
same,inhibition of growth at 10 µM,A498,< 10%
same,inhibition of growth at 10 µM,RPMI-8226,25.5%
same,inhibition of growth at 10 µM,MOLT-4,29%
same,inhibition of growth at 10 µM,K562,32.5%
same,inhibition of growth at 10 µM,HL-60(TB),34.5%
same,inhibition of growth at 10 µM,SK-OV-3,< 10%
same,inhibition of growth at 10 µM,CCRF-CEM,26.4%
same,inhibition of growth at 10 µM,OVCAR-5,< 10%
same,inhibition of growth at 10 µM,OVCAR-4,26.8%
same,inhibition of growth at 10 µM,IGROV-1,< 10%
same,inhibition of growth at 10 µM,T47D,41%
same,inhibition of growth at 10 µM,Hs-578T,36.2%
same,inhibition of growth at 10 µM,NCI-H522,13.2%
same,inhibition of growth at 10 µM,HT-29,23.3%
same,inhibition of growth at 10 µM,MCF7,< 10%
same,inhibition of growth at 10 µM,MDA-MB-435,< 10%
same,inhibition of growth at 10 µM,HCT-15,23.8%
same,inhibition of growth at 10 µM,MDA-MB-468,13.8%
same,inhibition of growth at 10 µM,HCT-116,20%
